ChEMBL document CHEMBL3758107, “Lead optimization of the VU0486321 series of mGlu(1) PAMs. Part 2: SAR of alternative 3-methyl heterocycles and progress towards an in vivo tool” (Bioorg Med Chem Lett, 2016)

Key:
[1] = target: T1, Metabotropic glutamate receptor 1 (Homo sapiens, UniProt Q13255); test: Positive allosteric modulation of human mGlu1 receptor by cell based calcium mobilization; assay type: functional
In short: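 Calcium mobilization assay at mGlu1; EC50 and % Glu Max taken as the average of three independent experiments, each run in triplicate.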
Target sequence in this assay (Q13255 whole entry): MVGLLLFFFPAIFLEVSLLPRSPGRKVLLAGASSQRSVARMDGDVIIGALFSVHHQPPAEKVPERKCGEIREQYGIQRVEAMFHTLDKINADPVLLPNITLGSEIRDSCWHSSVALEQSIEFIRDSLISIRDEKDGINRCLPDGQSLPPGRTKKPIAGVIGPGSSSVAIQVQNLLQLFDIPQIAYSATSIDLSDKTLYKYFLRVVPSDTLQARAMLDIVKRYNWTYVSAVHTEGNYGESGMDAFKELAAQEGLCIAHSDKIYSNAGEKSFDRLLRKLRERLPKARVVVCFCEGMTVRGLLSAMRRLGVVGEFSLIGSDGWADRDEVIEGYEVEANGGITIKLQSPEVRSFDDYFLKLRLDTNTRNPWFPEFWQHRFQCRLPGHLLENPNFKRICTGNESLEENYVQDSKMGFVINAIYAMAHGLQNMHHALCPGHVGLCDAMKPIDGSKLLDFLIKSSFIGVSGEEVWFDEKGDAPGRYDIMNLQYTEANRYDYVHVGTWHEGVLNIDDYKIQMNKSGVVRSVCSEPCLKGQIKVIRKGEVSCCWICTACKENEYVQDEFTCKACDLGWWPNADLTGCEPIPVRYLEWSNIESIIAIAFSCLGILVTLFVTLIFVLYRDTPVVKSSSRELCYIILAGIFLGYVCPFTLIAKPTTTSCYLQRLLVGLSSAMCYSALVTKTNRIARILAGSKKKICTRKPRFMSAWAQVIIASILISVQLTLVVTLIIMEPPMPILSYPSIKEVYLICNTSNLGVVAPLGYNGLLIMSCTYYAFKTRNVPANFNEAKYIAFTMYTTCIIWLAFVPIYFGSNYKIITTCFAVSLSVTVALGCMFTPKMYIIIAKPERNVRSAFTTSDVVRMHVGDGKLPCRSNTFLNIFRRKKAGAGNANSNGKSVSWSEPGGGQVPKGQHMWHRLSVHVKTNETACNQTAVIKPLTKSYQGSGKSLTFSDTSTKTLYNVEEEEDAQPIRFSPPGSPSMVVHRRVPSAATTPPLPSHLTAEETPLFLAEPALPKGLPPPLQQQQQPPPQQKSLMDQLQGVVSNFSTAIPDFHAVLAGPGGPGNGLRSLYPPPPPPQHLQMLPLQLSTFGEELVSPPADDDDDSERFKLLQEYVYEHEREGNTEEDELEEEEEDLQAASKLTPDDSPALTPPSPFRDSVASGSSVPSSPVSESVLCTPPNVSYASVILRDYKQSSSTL

[2] = target: T1, Metabotropic glutamate receptor 1; test: Positive allosteric modulation of human mGlu1 receptor at 10 uM by cell based calcium mobilization relative to glutamate; assay type: functional
In short: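 Calcium mobilization assay at mGlu1, tested at a single point of 10 μM; response given as % Glu Max.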
Target sequence in this assay (Q13255 19-1194 limits assumed): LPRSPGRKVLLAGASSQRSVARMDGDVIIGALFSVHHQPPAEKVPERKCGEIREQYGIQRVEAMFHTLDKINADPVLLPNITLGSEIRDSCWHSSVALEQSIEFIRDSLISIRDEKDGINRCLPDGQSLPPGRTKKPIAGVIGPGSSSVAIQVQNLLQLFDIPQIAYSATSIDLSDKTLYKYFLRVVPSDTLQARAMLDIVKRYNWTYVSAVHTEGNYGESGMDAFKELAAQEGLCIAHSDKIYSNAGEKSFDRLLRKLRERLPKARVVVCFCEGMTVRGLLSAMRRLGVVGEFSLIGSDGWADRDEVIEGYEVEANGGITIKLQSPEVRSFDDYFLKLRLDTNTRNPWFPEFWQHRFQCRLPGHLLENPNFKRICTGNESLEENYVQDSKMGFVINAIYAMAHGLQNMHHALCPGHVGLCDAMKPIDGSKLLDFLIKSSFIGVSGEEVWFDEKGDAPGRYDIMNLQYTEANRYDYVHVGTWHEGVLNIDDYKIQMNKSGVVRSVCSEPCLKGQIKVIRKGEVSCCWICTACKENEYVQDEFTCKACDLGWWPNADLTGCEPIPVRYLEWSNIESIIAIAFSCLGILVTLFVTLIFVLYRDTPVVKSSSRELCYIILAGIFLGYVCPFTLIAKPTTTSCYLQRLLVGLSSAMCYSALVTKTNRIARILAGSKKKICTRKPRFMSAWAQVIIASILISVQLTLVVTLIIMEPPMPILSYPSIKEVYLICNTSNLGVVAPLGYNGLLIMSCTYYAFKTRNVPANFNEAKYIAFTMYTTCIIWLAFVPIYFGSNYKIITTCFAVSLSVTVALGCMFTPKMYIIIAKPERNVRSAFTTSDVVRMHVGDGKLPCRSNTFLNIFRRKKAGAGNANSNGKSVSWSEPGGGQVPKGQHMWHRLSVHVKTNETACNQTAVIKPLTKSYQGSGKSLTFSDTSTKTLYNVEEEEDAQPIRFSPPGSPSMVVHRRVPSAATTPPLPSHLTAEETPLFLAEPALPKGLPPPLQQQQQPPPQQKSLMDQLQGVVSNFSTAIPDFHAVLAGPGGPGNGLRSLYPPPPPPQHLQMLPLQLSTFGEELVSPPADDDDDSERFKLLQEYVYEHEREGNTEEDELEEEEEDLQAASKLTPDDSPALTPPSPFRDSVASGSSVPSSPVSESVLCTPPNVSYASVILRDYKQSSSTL

[3] = target: T2, Metabotropic glutamate receptor 4 (Homo sapiens, UniProt Q14833); test: Positive allosteric modulation of human mGlu4 receptor by cell based calcium mobilization; assay type: functional
[4] = target: T2, Metabotropic glutamate receptor 4; test: Positive allosteric modulation of human mGlu4 receptor assessed as glutamate-induced calcium mobilization at 10 uM by cell based assay relative to PHCCC; assay type: functional
Homo sapiens = species: Homo sapiens; test: Selectivity ratio of EC50 for human mGlu4 receptor to EC50 for human mGlu1 receptor

T2 sequence (Q14833 whole entry): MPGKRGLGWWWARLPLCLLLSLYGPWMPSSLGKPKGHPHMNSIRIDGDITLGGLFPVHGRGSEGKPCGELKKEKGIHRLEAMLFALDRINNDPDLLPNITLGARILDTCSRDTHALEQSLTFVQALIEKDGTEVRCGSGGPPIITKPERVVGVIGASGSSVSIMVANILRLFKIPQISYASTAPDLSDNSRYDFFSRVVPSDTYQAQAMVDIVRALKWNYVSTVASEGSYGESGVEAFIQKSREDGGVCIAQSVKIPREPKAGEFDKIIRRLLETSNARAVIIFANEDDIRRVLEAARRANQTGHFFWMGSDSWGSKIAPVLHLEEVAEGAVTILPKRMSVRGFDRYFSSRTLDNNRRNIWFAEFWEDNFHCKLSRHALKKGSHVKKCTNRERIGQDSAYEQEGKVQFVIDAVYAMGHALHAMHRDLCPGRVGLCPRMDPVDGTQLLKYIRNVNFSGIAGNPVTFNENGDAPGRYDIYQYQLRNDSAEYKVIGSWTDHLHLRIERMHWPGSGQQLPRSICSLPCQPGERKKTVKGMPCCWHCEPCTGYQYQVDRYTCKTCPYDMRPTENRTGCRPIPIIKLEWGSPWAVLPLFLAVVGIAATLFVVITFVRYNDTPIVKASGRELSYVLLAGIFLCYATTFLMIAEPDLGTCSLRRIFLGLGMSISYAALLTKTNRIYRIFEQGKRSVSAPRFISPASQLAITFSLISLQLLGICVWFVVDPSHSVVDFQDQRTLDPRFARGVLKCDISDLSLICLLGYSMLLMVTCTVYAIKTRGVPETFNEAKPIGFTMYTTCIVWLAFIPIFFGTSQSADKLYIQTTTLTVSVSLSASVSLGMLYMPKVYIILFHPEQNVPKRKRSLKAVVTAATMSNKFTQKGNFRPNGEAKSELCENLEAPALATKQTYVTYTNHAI

Structure (SMILES)	EC50 ([1]; read-out: EC50)	EC50 ([1]; read-out: pEC50 (converted))	%max [2]	EC50 [3]	%max [4]	Ratio EC50 (Homo sapiens)
Cc1cn[nH]c1C(=O)Nc1ccc(N2C(=O)c3ccc(F)cc3C2=O)c(Cl)c1	632 nM		106%	6200 nM	59%	9.8
Cc1cccc2c1C(=O)N(c1ccc(NC(=O)c3ncoc3C)c(F)c1)C2=O			20%			
Cc1cn[nH]c1C(=O)Nc1ccc(N2C(=O)c3ccccc3C2=O)c(Cl)c1	1240 nM		107%			
Cc1ocnc1C(=O)Nc1ccc(N2C(=O)c3ccccc3C2=O)c(Cl)c1	1470 nM		100%			
Cc1scnc1C(=O)Nc1ccc(N2C(=O)c3ccc(F)cc3C2=O)cc1F			45%			
Cc1ocnc1C(=O)Nc1ccc(N2C(=O)c3cccc(F)c3C2=O)cc1F			36%			
Cc1cn[nH]c1C(=O)Nc1ccc(N2C(=O)c3cccc(F)c3C2=O)c(Cl)c1	599 nM	22.4 nM	83%	> 10000 nM		
Cc1ocnc1C(=O)Nc1ccc(N2C(=O)c3cccc(Cl)c3C2=O)cc1F			27%			
Cc1cn[nH]c1C(=O)Nc1ccc(N2C(=O)c3ccc(Cl)cc3C2=O)c(Cl)c1	855 nM		113%	3380 nM	117%	3.9
Cc1cc[nH]c1C(=O)Nc1ccc(N2C(=O)c3ccccc3C2=O)c(Cl)c1	3420 nM	3470 nM	95%			
Cc1ocnc1C(=O)Nc1ccc(N2C(=O)c3ccc(Cl)cc3C2=O)cc1F			25%			
Cc1ocnc1C(=O)Nc1ccc(N2C(=O)c3ccccc3C2=O)cc1F			18%			
Cn1ccnc1C(=O)Nc1ccc(N2C(=O)c3ccc(Cl)cc3C2=O)c(Cl)c1	265 nM		103%	1570 nM	145%	5.9
Cc1ccsc1C(=O)Nc1ccc(N2C(=O)c3ccccc3C2=O)c(Cl)c1	1890 nM		105%			
Cc1ccc2c(c1)C(=O)N(c1ccc(NC(=O)c3nccn3C)cc1Cl)C2=O	254 nM		108%	602 nM	124%	2.4
Cc1ocnc1C(=O)Nc1ccc(N2C(=O)c3ccc(Cl)cc3C2=O)c(Cl)c1	54 nM		104%	405 nM	67%	7.4
Cc1ccc2c(c1)C(=O)N(c1ccc(NC(=O)c3[nH]ncc3C)cc1Cl)C2=O	557 nM		106%	2750 nM	133%	4.9
Cc1ccc2c(c1)C(=O)N(c1ccc(NC(=O)c3ncsc3C)c(F)c1)C2=O			36%			
Cc1scnc1C(=O)Nc1ccc(N2C(=O)c3ccccc3C2=O)cc1F			45%			

Structure (SMILES)	EC50 ([1]; read-out: EC50)	EC50 ([1]; read-out: pEC50 (converted))	%max [2]	EC50 [3]	%max [4]	Ratio EC50 (Homo sapiens)
Cc1ccc2c(c1)C(=O)N(c1ccc(NC(=O)c3ncoc3C)cc1Cl)C2=O	41 nM		98%	198 nM	75%	4.8
Cc1sccc1C(=O)Nc1ccc(N2C(=O)c3ccccc3C2=O)c(Cl)c1	1510 nM		105%			
Cc1cn[nH]c1C(=O)Nc1ccc(N2C(=O)c3cccnc3C2=O)c(Cl)c1	> 10000 nM		37%	> 10000 nM	27%	
Cc1ncoc1C(=O)Nc1ccc(N2C(=O)c3ccccc3C2=O)c(Cl)c1	> 10000 nM					
Cc1ccc2c(c1)C(=O)N(c1ccc(NC(=O)c3ncoc3C)c(F)c1)C2=O			14%			
Cn1ccnc1C(=O)Nc1ccc(N2C(=O)c3ccc(F)cc3C2=O)c(Cl)c1	673 nM		87%	1070 nM	63%	1.5
CN1CCC[C@@H]1C(=O)Nc1ccc(N2C(=O)c3ccccc3C2=O)c(Cl)c1	> 10000 nM					
Cn1ccnc1C(=O)Nc1ccc(N2C(=O)c3ccccc3C2=O)c(Cl)c1	374 nM	355 nM	59%			
Cc1ocnc1C(=O)Nc1ccc(N2C(=O)c3cccnc3C2=O)c(Cl)c1	1700 nM		91%	2530 nM	45%	> 5.9
Cc1ocnc1C(=O)Nc1ccc(N2C(=O)c3ccc(F)cc3C2=O)c(Cl)c1	141 nM		93%	642 nM	36%	4.6
Cc1scnc1C(=O)Nc1ccc(N2C(=O)c3ccc(Cl)cc3C2=O)cc1F			40%			
Cn1cccc1C(=O)Nc1ccc(N2C(=O)c3ccccc3C2=O)c(Cl)c1	5260 nM		95%			
Cc1[nH]ccc1C(=O)Nc1ccc(N2C(=O)c3ccccc3C2=O)c(Cl)c1	> 10000 nM					
Cc1ocnc1C(=O)Nc1ccc(N2C(=O)c3ccc(F)cc3C2=O)cc1F			16%			
CN1CCC[C@H]1C(=O)Nc1ccc(N2C(=O)c3ccccc3C2=O)c(Cl)c1	> 10000 nM					
Cc1scnc1C(=O)Nc1ccc(N2C(=O)c3cccnc3C2=O)cc1F			42%			
Cc1ocnc1C(=O)Nc1ccc(N2C(=O)c3cccnc3C2=O)cc1F			9%			
Cn1ccnc1C(=O)Nc1ccc(N2C(=O)c3cccnc3C2=O)c(Cl)c1	> 10000 nM		44%	> 10000 nM		

The next lines start with the values.

EC50 ([1]; read-out: EC50)	EC50 ([1]; read-out: pEC50 (converted))	%max [2]	EC50 [3]	%max [4]	Ratio EC50 (Homo sapiens)	Structure (SMILES)
469 nM	479 nM	91%	519 nM	39%	0.9	Cc1cccc2c1C(=O)N(c1ccc(NC(=O)c3ncoc3C)cc1Cl)C2=O
> 10000 nM		30%	> 10000 nM	30%		Cn1ccnc1C(=O)Nc1ccc(N2C(=O)c3cccc(Cl)c3C2=O)c(Cl)c1
		22%				Cc1scnc1C(=O)Nc1ccc(N2C(=O)c3cccc(Cl)c3C2=O)cc1F
4940 nM		110%	> 10000 nM			Cc1cn[nH]c1C(=O)Nc1ccc(N2C(=O)c3cccc(C)c3C2=O)c(Cl)c1
> 10000 nM						Cc1ncsc1C(=O)Nc1ccc(N2C(=O)c3ccccc3C2=O)c(Cl)c1
1290 nM	1320 nM	112%	983 nM	24%	0.7	Cc1ocnc1C(=O)Nc1ccc(N2C(=O)c3cccc(Cl)c3C2=O)c(Cl)c1
56 nM	58.9 nM	96%				Cc1scnc1C(=O)Nc1ccc(N2C(=O)c3ccccc3C2=O)c(Cl)c1
232 nM		104%	1410 nM	75%	6.1	Cc1cccc2c1C(=O)N(c1ccc(NC(=O)c3ncsc3C)cc1Cl)C2=O
22 nM		86%	1120 nM	161%	51.1	Cc1ccc2c(c1)C(=O)N(c1ccc(NC(=O)c3ncsc3C)cc1Cl)C2=O
		17%				Cc1cccc2c1C(=O)N(c1ccc(NC(=O)c3ncsc3C)c(F)c1)C2=O
1370 nM		121%	> 10000 nM	59%		Cc1scnc1C(=O)Nc1ccc(N2C(=O)c3cccc(Cl)c3C2=O)c(Cl)c1
63 nM		98%	306 nM	52%	4.9	Cc1scnc1C(=O)Nc1ccc(N2C(=O)c3ccc(F)cc3C2=O)c(Cl)c1
191 nM		98%	> 10000 nM			Cc1scnc1C(=O)Nc1ccc(N2C(=O)c3cccnc3C2=O)c(Cl)c1
187 nM		111%	474 nM	52%	2.5	Cc1scnc1C(=O)Nc1ccc(N2C(=O)c3cccc(F)c3C2=O)c(Cl)c1
241 nM	1700 nM	98%	> 10000 nM		1.7	Cc1ocnc1C(=O)Nc1ccc(N2C(=O)c3cccc(F)c3C2=O)c(Cl)c1
> 10000 nM		30%	506 nM	32%		Cc1cccc2c1C(=O)N(c1ccc(NC(=O)c3nccn3C)cc1Cl)C2=O
		43%				Cc1scnc1C(=O)Nc1ccc(N2C(=O)c3cccc(F)c3C2=O)cc1F
51 nM		91%	1980 nM	169%	39.1	Cc1scnc1C(=O)Nc1ccc(N2C(=O)c3ccc(Cl)cc3C2=O)c(Cl)c1
> 10000 nM		94%	> 10000 nM			Cc1cn[nH]c1C(=O)Nc1ccc(N2C(=O)c3cccc(Cl)c3C2=O)c(Cl)c1
> 10000 nM		43%	1090 nM	42%		Cn1ccnc1C(=O)Nc1ccc(N2C(=O)c3cccc(F)c3C2=O)c(Cl)c1
